Results reported in ChEMBL document CHEMBL1142699 (J Med Chem, 2005).
Numbered stars: 1 amine (or outer) side, 2 acyl side, 3 side chain; on linkers, the order of the positions; unused ones are H or OH. Square brackets hold non-standard residues; d marks the D form. Peptide text beside a SMILES is read from it. * marks the point of attachment. X1 = N[C@@H](Cc1ccccc1)CN(CC(=O)[*:2])[*:1]; Phe(4-F) = N[C@@H](Cc1ccc(F)cc1)C(=O)O; N(NH2)2 = NN(N)*; NHNH2 = NN*

Columns and labels:
[1] = molecular target: T1, Nociceptin receptor (Homo sapiens, UniProt P41146); assay: Receptor binding affinity for recombinant human N/OFQ peptide receptor (NOP) expressed in chinese hamster ovary cells; format: cell-based, CHO
T1 sequence (P41146 whole entry): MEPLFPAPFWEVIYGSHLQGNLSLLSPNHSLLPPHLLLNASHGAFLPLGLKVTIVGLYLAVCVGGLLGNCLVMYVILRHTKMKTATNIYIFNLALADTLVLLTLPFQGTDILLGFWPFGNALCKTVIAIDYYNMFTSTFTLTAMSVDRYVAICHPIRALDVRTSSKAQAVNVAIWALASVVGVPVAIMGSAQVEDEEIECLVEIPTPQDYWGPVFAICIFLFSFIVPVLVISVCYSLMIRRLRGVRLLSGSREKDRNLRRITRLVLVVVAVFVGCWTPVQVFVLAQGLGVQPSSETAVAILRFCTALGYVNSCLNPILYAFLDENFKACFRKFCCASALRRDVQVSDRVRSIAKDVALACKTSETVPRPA

[2] = molecular target: Nociceptin receptor (Cavia porcellus) (UniProt P47748); assay: Maximal inhibition of electrically evoked contraction of guinea pig ileum; Effect evident only in some tissues; format: functional, tissue-based; conditions: filed as agonist
Chain of Nociceptin receptor (Cavia porcellus) (P47748 whole entry): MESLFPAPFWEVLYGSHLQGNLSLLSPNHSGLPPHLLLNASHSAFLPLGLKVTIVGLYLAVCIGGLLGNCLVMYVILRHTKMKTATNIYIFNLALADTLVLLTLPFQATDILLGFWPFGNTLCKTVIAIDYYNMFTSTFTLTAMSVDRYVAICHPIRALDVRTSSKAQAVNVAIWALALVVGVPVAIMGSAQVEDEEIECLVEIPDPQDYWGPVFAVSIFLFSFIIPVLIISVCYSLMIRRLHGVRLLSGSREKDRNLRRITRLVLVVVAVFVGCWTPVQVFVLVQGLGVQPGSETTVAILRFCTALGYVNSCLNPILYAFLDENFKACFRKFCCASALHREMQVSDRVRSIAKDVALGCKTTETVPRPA

[3] = molecular target: Nociceptin receptor (Cavia porcellus) (UniProt P47748); assay: Inhibition of electrically evoked contraction of guinea pig ileum; Effect evident only in some tissues; format: functional, tissue-based; conditions: filed as agonist
[4] = molecular target: Nociceptin receptor (Mus musculus) (UniProt P35377); assay: Maximal inhibition of electrically evoked contraction of mouse vas deferens; Effect evident only in some tissues; format: functional; conditions: filed as agonist
Chain of Nociceptin receptor (Mus musculus) (P35377 whole entry): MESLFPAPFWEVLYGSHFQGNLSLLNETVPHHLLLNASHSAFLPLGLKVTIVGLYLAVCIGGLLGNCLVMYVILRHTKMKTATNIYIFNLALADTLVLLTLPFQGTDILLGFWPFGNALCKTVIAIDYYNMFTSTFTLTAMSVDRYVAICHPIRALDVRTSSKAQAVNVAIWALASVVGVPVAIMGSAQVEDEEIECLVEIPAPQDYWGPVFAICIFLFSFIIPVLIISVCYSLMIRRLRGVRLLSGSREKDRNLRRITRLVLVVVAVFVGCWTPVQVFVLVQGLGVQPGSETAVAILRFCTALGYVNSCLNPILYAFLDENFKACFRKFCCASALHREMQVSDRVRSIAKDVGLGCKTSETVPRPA

[5] = molecular target: Nociceptin receptor (Mus musculus) (UniProt P35377); assay: Antagonistic potency against N/OFQ in electrically evoked contraction of mouse vas deferens at 0.1 uM; format: functional, tissue-based
Procedure, shortened: (§1)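 Male Swiss mice (25-30 g). Vas deferens in 5 mL baths of Mg2+-free Krebs at 33 °C, 0.3 g tension, field-stimulated with supramaximal 1 ms pulses at 0.05 Hz, isotonic recording.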

[6] = molecular target: Nociceptin receptor (Mus musculus) (UniProt P35377); assay: Inhibition of electrically evoked contraction of mouse vas deferens; Effect evident only in some tissues; format: functional; conditions: filed as agonist
[7] = molecular target: Nociceptin receptor (Cavia porcellus) (UniProt P47748); assay: Maximal inhibition of electrically evoked contraction of guinea pig ileum; format: functional, tissue-based
[8] = molecular target: Nociceptin receptor (Mus musculus) (UniProt P35377); assay: Maximal inhibition of electrically evoked contraction of mouse vas deferens; format: functional, tissue-based
[9] = molecular target: T1, Nociceptin receptor; assay: Inhibition of forskolin stimulated cAMP levels in CHO cells expressing the human NOP receptor (CHOhNOP)
[10] = molecular target: Nociceptin receptor (Mus musculus, UniProt P35377); assay: Inhibition of electrically evoked contraction of mouse vas deferens; format: functional
Chain of Nociceptin receptor (Mus musculus, UniProt P35377) (P35377 whole entry): as above
Procedure, shortened: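 Vas deferens from male Swiss mice (25-30 g), in Mg2+-free Krebs at 33 °C under 0.3 g resting tension. Field-stimulated with 1 ms supramaximal pulses at 0.05 Hz; twitches recorded isotonically. After ~1 h equilibration, cumulative concentration-response curves in 0.5 log steps. […] 5-8 experiments.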

[11] = molecular target: Nociceptin receptor (Cavia porcellus, UniProt P47748); assay: Inhibition of electrically evoked contraction of guinea pig ileum; format: functional, tissue-based
Chain of Nociceptin receptor (Cavia porcellus, UniProt P47748) (P47748 whole entry): as the sequence (P47748 whole entry) above
Procedure, shortened: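 Guinea pig ileum from albino animals (250-300 g), in Krebs at 37 °C under 0.3 g resting tension. Field-stimulated with 1 ms supramaximal pulses at 0.05 Hz; twitches recorded isotonically. After ~1 h equilibration, cumulative concentration-response curves in 0.5 log steps. […] 5-8 experiments.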

[12] = molecular target: Nociceptin receptor (Mus musculus) (UniProt P35377); assay: Antagonistic potency against N/OFQ in electrically evoked contraction of mouse vas deferens at 1 uM; format: functional, tissue-based; procedure, shortened: as §1
[13] = molecular target: T1, Nociceptin receptor; assay: Agonist potency against GTPgammaS binding in CHO cell membranes expressing the human NOP receptor (CHOhNOP)
[14] = molecular target: Nociceptin receptor (Cavia porcellus) (UniProt P47748); assay: Antagonistic potency against N/OFQ in electrically evoked contractions of guinea pig ileum at 1 uM; format: functional, tissue-based

Compound | Ki [1] [nM] | Emax [2] | Log EC50 [3] | Emax [4] | Activity [6] | also measured
C[C@H](NC(=O)CNC(=O)[C@@H](NC(=O)[C@H](Cc1ccccc1)NC(=O)CNC(=O)CNC(=O)CNCc1ccccc1)[C@@H](C)O)C(=O)N[C@@H](CCCN=C(N)N)C(=O)N[C@@H](CCCCN)C(=O)N[C@@H](CO)C(=O)N[C@@H](C)C(=O)N[C@@H](CCCN=C(N)N)C(=O)N[C@@H](CCCCN)C(=O)N[C@@H](CCCN=C(N)N)C(=O)N[C@@H](CCCCN)C(=O)N[C@@H](CC(N)=O)C(=O)N[C@@H](CCC(N)=O)C(N)=O | 0.129 | – | – | – | – | –
C[C@H](NC(=O)CNC(=O)[C@@H](NC(=O)[C@H](Cc1ccc(F)cc1)NC(=O)CNC(=O)CNC(=O)CNCc1ccccc1)[C@@H](C)O)C(=O)N[C@@H](CCCN=C(N)N)C(=O)N[C@@H](CCCCN)C(=O)N[C@@H](CO)C(=O)N[C@@H](C)C(=O)N[C@@H](CCCN=C(N)N)C(=O)N[C@@H](CCCCN)C(=O)N[C@@H](CCCN=C(N)N)C(=O)N[C@@H](CCCCN)C(=O)N[C@@H](CC(N)=O)C(=O)N[C@@H](CCC(=O)N(N)N)C(=O)NN | – | Agonist | Agonist | Agonist | Agonist | pKb [5]: 7.97; pKb ([5]; Cavia porcellus): 7.82
CC(C)C[C@H](NC(=O)[C@H](CCCCN)NC(=O)[C@H](CCCNC(=N)N)NC(=O)[C@H](C)NC(=O)[C@H](CO)NC(=O)[C@H](CCCCN)NC(=O)[C@H](CCCNC(=N)N)NC(=O)[C@H](C)NC(=O)CNC(=O)[C@@H](NC(=O)[C@H](Cc1ccccc1)NC(=O)CNC(=O)CNC(=O)[C@@H](N)Cc1ccccc1)[C@@H](C)O)C(=O)N[C@@H](C)C(=O)N[C@@H](CC(N)=O)C(=O)N[C@@H](CCC(N)=O)C(=O)O | – | – | – | – | – | Emax [7]: 58%; Emax [8]: 95%
C[C@H](NC(=O)CNC(=O)[C@@H](NC(=O)[C@H](Cc1ccccc1)NC(=O)CNC(=O)CNC(=O)[C@@H](N)Cc1ccccc1)[C@@H](C)O)C(=O)N[C@@H](CCCN=C(N)N)C(=O)N[C@@H](CCCCN)C(=O)N[C@@H](CO)C(=O)N[C@@H](C)C(=O)N[C@@H](CCCN=C(N)N)C(=O)N[C@@H](CCCCN)C(=O)N[C@@H](CCCN=C(N)N)C(=O)N[C@@H](CCCCN)C(=O)N[C@@H](CC(N)=O)C(=O)N[C@@H](CCC(N)=O)C(N)=O | 0.00692 | – | – | – | – | EC50 [9]: 0.1 nM; EC50 [10]: 0.759 nM; EC50 [11]: 1.12 nM
CC(C)C[C@H](NC(=O)[C@H](CCCCN)NC(=O)[C@H](CCCN=C(N)N)NC(=O)[C@H](C)NC(=O)[C@H](CO)NC(=O)[C@H](CCCCN)NC(=O)[C@H](CCCN=C(N)N)NC(=O)[C@H](C)NC(=O)CNC(=O)[C@@H](NC(=O)[C@H](Cc1ccccc1)NC(=O)CNC(=O)CNC[C@@H](N)Cc1ccccc1)[C@@H](C)O)C(=O)N[C@@H](C)C(=O)N[C@@H](CC(N)=O)C(=O)N[C@@H](CCC(N)=O)C(N)=O (H-[X1]GFTGARKSARKLANQ-NH2) | 0.129 | Agonist | Agonist | Agonist | Agonist | EC50 [9]: 0.759 nM; pKb [12]: 7.17; EC50 [13]: 5.25 nM; pKb [14]: 6.65
C[C@H](NC(=O)CNC(=O)[C@@H](NC(=O)[C@H](Cc1ccccc1)NC(=O)CNC(=O)CNC[C@@H](N)Cc1ccccc1)[C@@H](C)O)C(=O)N[C@@H](CCCN=C(N)N)C(=O)N[C@@H](CCCCN)C(=O)N[C@@H](CO)C(=O)N[C@@H](C)C(=O)N[C@@H](CCCN=C(N)N)C(=O)N[C@@H](CCCCN)C(=O)N[C@@H](CCCN=C(N)N)C(=O)N[C@@H](CCCCN)C(=O)N[C@@H](CC(N)=O)C(=O)N[C@@H](CCC(=O)N(N)N)C(=O)NN (H-[X1]GFTGARKSARKRKNE(N(NH2)2)-NHNH2) | – | Agonist | Agonist | Agonist | Agonist | pKb [12]: 8.04; pKb [14]: 7.47
C[C@H](NC(=O)CNC(=O)[C@@H](NC(=O)[C@H](Cc1ccc(F)cc1)NC(=O)CNC(=O)CNC[C@@H](N)Cc1ccccc1)[C@@H](C)O)C(=O)N[C@@H](CCCN=C(N)N)C(=O)N[C@@H](CCCCN)C(=O)N[C@@H](CO)C(=O)N[C@@H](C)C(=O)N[C@@H](CCCN=C(N)N)C(=O)N[C@@H](CCCCN)C(=O)N[C@@H](CCCN=C(N)N)C(=O)N[C@@H](CCCCN)C(=O)N[C@@H](CC(N)=O)C(=O)N[C@@H](CCC(=O)N(N)N)C(=O)NN (H-[X1]G[Phe(4-F)]TGARKSARKRKNE(N(NH2)2)-NHNH2) | – | Agonist | Agonist | – | – | pKb [5]: 9.2; pKb ([5]; Cavia porcellus): 8.48; Emax [8]: 53%
